Results: ChEMBL document CHEMBL1139673, “Factor VIIa inhibitors: gaining selectivity within the trypsin family” (Bioorg Med Chem Lett, 2006)

Columns and labels:
Coagulation factor VII = target: T1, Coagulation factor VII (Homo sapiens, UniProt P08709); test: Binding affinity to factor 7a
T1 sequence (P08709 whole entry): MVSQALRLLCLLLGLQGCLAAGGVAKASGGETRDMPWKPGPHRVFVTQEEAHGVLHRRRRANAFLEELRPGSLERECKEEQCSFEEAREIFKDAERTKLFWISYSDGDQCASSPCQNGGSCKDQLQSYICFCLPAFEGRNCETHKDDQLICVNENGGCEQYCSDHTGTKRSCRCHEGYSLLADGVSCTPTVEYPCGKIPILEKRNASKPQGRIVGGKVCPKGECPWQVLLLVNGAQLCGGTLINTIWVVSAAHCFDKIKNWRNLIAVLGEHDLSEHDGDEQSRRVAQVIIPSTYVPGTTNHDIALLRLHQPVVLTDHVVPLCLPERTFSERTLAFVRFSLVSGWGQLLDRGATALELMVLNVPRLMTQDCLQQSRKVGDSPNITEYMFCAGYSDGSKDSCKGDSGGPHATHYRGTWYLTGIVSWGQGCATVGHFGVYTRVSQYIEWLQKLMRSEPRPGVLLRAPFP

Homo sapiens = organism: Homo sapiens; test: Selectivity for factor 7a versus trypsin
Outline: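 Apparent Ki (Morrison tight-binding fit) from two chromogenic assays, both at room temperature with substrate at Km and A405 monitored over time. FVIIa: 7 nM factor VII with 11 nM recombinant soluble human tissue factor in Tris pH 7.4, NaCl, 5.0 mM CaCl2, 1.5 mM EDTA, Tween 20, 10% DMSO; CH3SO2-D-CHA-But-Arg-pNA 500 µM. Trypsin: 10 nM, same buffer without CaCl2; Tosyl-Gly-Pro-Lys-pNA 25 µM.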

Compound	Ki (Coagulation factor VII) [nM]	Selectivity ratio (Homo sapiens)
CC(C)c1cccc(-c2cc(C(CC(=O)O)C(=O)O)cc(-c3nc4ccc(C(=N)N)cc4[nH]3)c2O)c1 (stereo unspecified)	76	
N=C(N)c1ccc2nc(-c3cc(C(CC(=O)O)C(=O)O)cc(-c4cccc(CO)c4)c3O)[nH]c2c1 (stereo unspecified)	21	
N=C(N)c1ccc2[nH]c(-c3cc(C(CC(=O)O)C(=O)O)cc(-c4cc(F)ccc4O)c3O)nc2c1 (stereo unspecified)		4400
N=C(N)c1ccc2[nH]c(-c3cc(C(CC(=O)O)C(=O)O)cc(-c4ccc(Cl)cc4)c3O)nc2c1 (stereo unspecified)		2
Cc1cccc(NC(=O)Cc2cc(C(CC(=O)O)C(=O)O)cc(-c3nc4cc(C(=N)N)ccc4[nH]3)c2O)c1 (stereo unspecified)	54	102
N=C(N)c1ccc2[nH]c(-c3cc(C(CC(=O)O)C(=O)O)cc(-c4cccc(N)c4)c3O)nc2c1 (stereo unspecified)	36	250
N=C(N)c1ccc2nc(-c3cc(C(CC(=O)O)C(=O)O)cc(-c4cccc(Cl)c4Cl)c3O)[nH]c2c1 (stereo unspecified)	270	
N=C(N)c1ccc2[nH]c(-c3cc(C(CC(=O)O)C(=O)O)cc(-c4cc(Cl)ccc4O)c3O)nc2c1 (stereo unspecified)	5.4	2500
N=C(N)c1ccc2nc(-c3cc(C(CC(=O)O)C(=O)O)cc(-c4ccc(F)c(Cl)c4)c3O)[nH]c2c1 (stereo unspecified)	130	
Cc1cccc(-c2cc(C(CC(=O)O)C(=O)O)cc(-c3nc4cc(C(=N)N)ccc4[nH]3)c2O)c1 (stereo unspecified)		108
N=C(N)c1ccc2[nH]c(-c3cc(C(CC(=O)O)C(=O)O)cc(-c4cccc(CO)c4)c3O)nc2c1 (stereo unspecified)		216
CC(=O)c1cccc(-c2cc(C(CC(=O)O)C(=O)O)cc(-c3nc4cc(C(=N)N)ccc4[nH]3)c2O)c1 (stereo unspecified)	33	197
COc1ccc(C#N)cc1-c1cc(C(CC(=O)O)C(=O)O)cc(-c2nc3cc(C(=N)N)ccc3[nH]2)c1O (stereo unspecified)	280	54
N=C(N)c1ccc2[nH]c(-c3cc(C(CC(=O)O)C(=O)O)cc(-c4cc(Cl)cc(Cl)c4)c3O)nc2c1 (stereo unspecified)		98
CC(=O)Nc1cccc(-c2cc(C(CC(=O)O)C(=O)O)cc(-c3nc4cc(C(=N)N)ccc4[nH]3)c2O)c1 (stereo unspecified)		118
N=C(N)c1ccc2[nH]c(-c3cc(C(CC(=O)O)C(=O)O)cc(-c4ccccc4[N+](=O)[O-])c3O)nc2c1 (stereo unspecified)		25
N=C(N)c1ccc2[nH]c(-c3cc(C(CC(=O)O)C(=O)O)cc(-c4cccc(O)c4)c3O)nc2c1 (stereo unspecified)	88	99
N=C(N)c1ccc2[nH]c(-c3cc(C(CC(=O)O)C(=O)O)cc(-c4ccccc4CO)c3O)nc2c1 (stereo unspecified)	730	16
N=C(N)c1ccc2[nH]c(-c3cc(C(CC(=O)O)C(=O)O)cc(-c4cc([N+](=O)[O-])ccc4O)c3O)nc2c1 (stereo unspecified)	6	8500

Compound	Ki (Coagulation factor VII) [nM]	Selectivity ratio (Homo sapiens)
N=C(N)c1ccc2nc(-c3cc(C(CC(=O)O)C(=O)O)cc(-c4cc(F)cc(F)c4)c3O)[nH]c2c1 (stereo unspecified)	68	
Cc1ccccc1-c1cc(C(CC(=O)O)C(=O)O)cc(-c2nc3cc(C(=N)N)ccc3[nH]2)c1O (stereo unspecified)	500	16
N=C(N)c1ccc2[nH]c(-c3cc(C(CC(=O)O)C(=O)O)cc(-c4cc(F)cc(F)c4)c3O)nc2c1 (stereo unspecified)		115
N#Cc1ccc(O)c(-c2cc(C(CC(=O)O)C(=O)O)cc(-c3nc4cc(C(=N)N)ccc4[nH]3)c2O)c1 (stereo unspecified)	12	2960
N=C(N)c1ccc2[nH]c(-c3cc(C(CC(=O)O)C(=O)O)cc(-c4c(O)cc(Cl)cc4Cl)c3O)nc2c1 (stereo unspecified)	25	192
N=C(N)c1ccc2[nH]c(-c3cc(C(CC(=O)O)C(=O)O)cc(-c4cccc(CN)c4)c3O)nc2c1 (stereo unspecified)	780	18
N=C(N)c1ccc2[nH]c(-c3cc(C(CC(=O)O)C(=O)O)cc(-c4ccccc4O)c3O)nc2c1 (stereo unspecified)	13	1080
N=C(N)c1ccc2[nH]c(-c3cc(C(CC(=O)O)C(=O)O)cc(-c4ccc(O)cc4)c3O)nc2c1 (stereo unspecified)	880	10
N=C(N)c1ccc2[nH]c(-c3cc(C(CC(=O)O)C(=O)O)cc(-c4cc(Cl)cc(Cl)c4O)c3O)nc2c1 (stereo unspecified)	14	421
N#Cc1cccc(-c2cc(C(CC(=O)O)C(=O)O)cc(-c3nc4cc(C(=N)N)ccc4[nH]3)c2O)c1 (stereo unspecified)	77	71
N=C(N)c1ccc2nc(-c3cc(C(CC(=O)O)C(=O)O)cc(-c4ccccc4N)c3O)[nH]c2c1 (stereo unspecified)	420	
N=C(N)c1ccc2[nH]c(-c3cc(C(CC(=O)O)C(=O)O)cc(-c4ccccc4)c3O)nc2c1 (stereo unspecified)	74	91
N=C(N)c1ccc2[nH]c(-c3cc(C(CC(=O)O)C(=O)O)cc(-c4ccccc4N)c3O)nc2c1 (stereo unspecified)		41
N=C(N)c1ccc2[nH]c(-c3cc(C(CC(=O)O)C(=O)O)cc(-c4ccccc4CS)c3O)nc2c1 (stereo unspecified)	64	103
Cc1cc(C)cc(-c2cc(C(CC(=O)O)C(=O)O)cc(-c3nc4cc(C(=N)N)ccc4[nH]3)c2O)c1 (stereo unspecified)	29	1080
Cc1ccc(-c2cc(C(CC(=O)O)C(=O)O)cc(-c3nc4ccc(C(=N)N)cc4[nH]3)c2O)cc1 (stereo unspecified)	420	
COc1ccc(F)cc1-c1cc(C(CC(=O)O)C(=O)O)cc(-c2nc3cc(C(=N)N)ccc3[nH]2)c1O (stereo unspecified)	330	52
N=C(N)c1ccc2[nH]c(-c3cc(C(CC(=O)O)C(=O)O)cc(-c4cc(Cl)cc(Br)c4O)c3O)nc2c1 (stereo unspecified)	9	398
CC(C)(C)c1ccc(-c2cc(C(CC(=O)O)C(=O)O)cc(-c3nc4cc(C(=N)N)ccc4[nH]3)c2O)cc1 (stereo unspecified)	16000	1

Compound	Ki (Coagulation factor VII) [nM]	Selectivity ratio (Homo sapiens)
N=C(N)c1ccc2[nH]c(-c3cc(C(CC(=O)O)C(=O)O)cc(-c4cccnc4)c3O)nc2c1 (stereo unspecified)	550	31
N=C(N)c1ccc2[nH]c(-c3cc(C(CC(=O)O)C(=O)O)cc(-c4cccc(OC(F)F)c4)c3O)nc2c1 (stereo unspecified)	120	51
N=C(N)c1ccc2[nH]c(-c3cc(C(CC(=O)O)C(=O)O)cc(-c4cc(Cl)cc(Cl)c4Cl)c3O)nc2c1 (stereo unspecified)	210	39
CC(C)c1cccc(-c2cc(C(CC(=O)O)C(=O)O)cc(-c3nc4cc(C(=N)N)ccc4[nH]3)c2O)c1 (stereo unspecified)		40
N=C(N)c1ccc2[nH]c(-c3cc(C(CC(=O)O)C(=O)O)cc(-c4cc(Cl)ccc4Cl)c3O)nc2c1 (stereo unspecified)	250	35
CC(=O)Nc1cccc(-c2cc(C(CC(=O)O)C(=O)O)cc(-c3nc4ccc(C(=N)N)cc4[nH]3)c2O)c1 (stereo unspecified)	110	
N=C(N)c1ccc2nc(-c3cc(C(CC(=O)O)C(=O)O)cc(-c4ccc(Cl)cc4)c3O)[nH]c2c1 (stereo unspecified)	440	
N=C(N)c1ccc2nc(-c3cc(C(CC(=O)O)C(=O)O)cc(-c4ccccc4[N+](=O)[O-])c3O)[nH]c2c1 (stereo unspecified)	22	
COc1ccc(-c2cc(C(CC(=O)O)C(=O)O)cc(-c3nc4cc(C(=N)N)ccc4[nH]3)c2O)cc1 (stereo unspecified)	2250	1
Cc1ccc(-c2cc(C(CC(=O)O)C(=O)O)cc(-c3nc4cc(C(=N)N)ccc4[nH]3)c2O)cc1 (stereo unspecified)		8
N=C(N)c1ccc2[nH]c(-c3cc(C(CC(=O)O)C(=O)O)cc(-c4cccc(Cl)c4Cl)c3O)nc2c1 (stereo unspecified)		44
N=C(N)c1ccc2nc(-c3cc(C(CC(=O)O)C(=O)O)cc(-c4cc(Cl)cc(Cl)c4)c3O)[nH]c2c1 (stereo unspecified)	27	
N=C(N)c1ccc2[nH]c(-c3cc(C(CC(=O)O)C(=O)O)ccc3O)nc2c1 (stereo unspecified)	6400	1
N=C(N)c1ccc2[nH]c(-c3cc(C(CC(=O)O)C(=O)O)cc(-c4cccc([N+](=O)[O-])c4)c3O)nc2c1 (stereo unspecified)		268
Cc1cccc(-c2cc(C(CC(=O)O)C(=O)O)cc(-c3nc4ccc(C(=N)N)cc4[nH]3)c2O)c1 (stereo unspecified)	38	
N=C(N)c1ccc2[nH]c(-c3cc(C(CC(=O)O)C(=O)O)cc(-c4ccc(F)c(Cl)c4)c3O)nc2c1 (stereo unspecified)		34
N=C(N)c1ccc2[nH]c(-c3cc(C(CC(=O)O)C(=O)O)cc(-c4cc(N)ccc4O)c3O)nc2c1 (stereo unspecified)	10	1790
N=C(N)c1ccc2[nH]c(-c3cc(C(CC(=O)O)C(=O)O)cc(-c4cccc(Cl)c4)c3O)nc2c1 (stereo unspecified)	66	59
